Laboratory results: ChEMBL document CHEMBL4689842, “EUbOPEN Chemogenomics Library wave 1” (2021)

Experiments:
Assay type in all cases: toxicity, cell-based
Fibroblast [1] = experiment: Multiplex assay against human fibroblast
In short: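 Tubulin, mitochondrial-mass and membrane-permeability phenotypes are per cents of healthy-nucleus cells. Cells were gated by CellPathfinder machine learning into Hoechst high-intensity objects or normal cells, normal cells into healthy, pyknosed or fragmented nuclei, and pyknosed cells into mitotic or apoptotic. Before that, live cells stained at seeding with Hoechst33342, BioTracker Green Microtubule Cytoskeleton Dye, MitoTracker Red and Annexin V Alexa Fluor 680 were imaged on a CQ1 microscope at 37°C and 5% CO2 after compound addition.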

Fibroblast [2] = experiment: Incucyte cell viability with human fibroblast; conditions: 10 µM, compound concentration 10 uM; further: filed as whole numbers so only -1 and 0 and 1 occur
U2OS = experiment: Incucyte cell viability with U2OS; conditions: human, 10 µM, compound concentration 10 uM; further: filed as whole numbers so only -1 and 0 and 1 occur
[3] = 12 h, 1 µM, compound concentration 1 uM, replicate 1
[4] = 12 h, 1 µM, compound concentration 1 uM, replicate 2
[5] = 12 h, 10 µM, compound concentration 10 uM, replicate 1
[6] = 12 h, 10 µM, compound concentration 10 uM, replicate 2
[7] = 24 h, 1 µM, compound concentration 1 uM, replicate 1
[8] = 24 h, 1 µM, compound concentration 1 uM, replicate 2
[9] = 24 h, 10 µM, compound concentration 10 uM, replicate 1
[10] = 24 h, 10 µM, compound concentration 10 uM, replicate 2
[11] = 48 h, 1 µM, compound concentration 1 uM, replicate 1
[12] = 48 h, 1 µM, compound concentration 1 uM, replicate 2
[13] = 48 h, 10 µM, compound concentration 10 uM, replicate 1
[14] = 48 h, 10 µM, compound concentration 10 uM, replicate 2
[15] = 6 h, replicate number 1, timepoint 6 hours
[16] = 12 h, replicate number 1, timepoint 12 hours
[17] = 18 h, replicate number 1, timepoint 18 hours
[18] = 24 h, replicate number 1, timepoint 24 hours

With `C[C@@H](Oc1cc(-n2cnc3ccc(CN4CCN(C)CC4)cc32)sc1C(N)=O)c1ccccc1C(F)(F)F` [GSK-461364] the “Population Apoptotic (%)” value (Fibroblast [1]; [3]) was 75%, the “Population Fragmented Nuclei (%)” value (Fibroblast [1]; [3]) was 30% and the “Population Healthy Nuclei (%)” value (Fibroblast [1]; [3]) was 36%. For the same molecule, the “Population Hoechst High Intensity Objects (%)” value (Fibroblast [1]; [3]) was 14%, the “Population Membrane Permeable-Phenotype (%)” value (Fibroblast [1]; [3]) was 34% and the “Population Mitochondria Different-Phenotype (%)” value (Fibroblast [1]; [3]) was 11%. The “Population Mitotic Cells (%)” value (Fibroblast [1]; [3]) was 25%, the “Population Normal (%)” value (Fibroblast [1]; [3]) was 85% and the “Population Pyknosed Nuclei (%)” value (Fibroblast [1]; [3]) was 33%. The “Population Tubulin-Different-Phenotype (%)” value (Fibroblast [1]; [3]) was 69%, the “Population Apoptotic (%)” value (Fibroblast [1]; [4]) was 12% and the “Population Fragmented Nuclei (%)” value (Fibroblast [1]; [4]) was 12%. The “Population Healthy Nuclei (%)” value (Fibroblast [1]; [4]) was 71%, the “Population Hoechst High Intensity Objects (%)” value (Fibroblast [1]; [4]) was 4% and the “Population Membrane Permeable-Phenotype (%)” value (Fibroblast [1]; [4]) was 12%. For the same molecule, the “Population Mitochondria Different-Phenotype (%)” value (Fibroblast [1]; [4]) was 35%, the “Population Mitotic Cells (%)” value (Fibroblast [1]; [4]) was 87% and the “Population Normal (%)” value (Fibroblast [1]; [4]) was 95%. The “Population Pyknosed Nuclei (%)” value (Fibroblast [1]; [4]) was 16%, the “Population Tubulin-Different-Phenotype (%)” value (Fibroblast [1]; [4]) was 30% and the “Population Apoptotic (%)” value (Fibroblast [1]; [5]) was 78%. For the same molecule, the “Population Fragmented Nuclei (%)” value (Fibroblast [1]; [5]) was 29%, the “Population Healthy Nuclei (%)” value (Fibroblast [1]; [5]) was 40% and the “Population Hoechst High Intensity Objects (%)” value (Fibroblast [1]; [5]) was 25%. The “Population Membrane Permeable-Phenotype (%)” value (Fibroblast [1]; [5]) was 21%, the “Population Mitochondria Different-Phenotype (%)” value (Fibroblast [1]; [5]) was 47% and the “Population Mitotic Cells (%)” value (Fibroblast [1]; [5]) was 21%. The “Population Normal (%)” value (Fibroblast [1]; [5]) was 74%, the “Population Pyknosed Nuclei (%)” value (Fibroblast [1]; [5]) was 30% and the “Population Tubulin-Different-Phenotype (%)” value (Fibroblast [1]; [5]) was 90%. For the same molecule, the “Population Apoptotic (%)” value (Fibroblast [1]; [6]) was 40%, the “Population Fragmented Nuclei (%)” value (Fibroblast [1]; [6]) was 13% and the “Population Healthy Nuclei (%)” value (Fibroblast [1]; [6]) was 55%. For the same molecule, the “Population Hoechst High Intensity Objects (%)” value (Fibroblast [1]; [6]) was 9%, the “Population Membrane Permeable-Phenotype (%)” value (Fibroblast [1]; [6]) was 71% and the “Population Mitochondria Different-Phenotype (%)” value (Fibroblast [1]; [6]) was 100%. The “Population Mitotic Cells (%)” value (Fibroblast [1]; [6]) was 59%, the “Population Normal (%)” value (Fibroblast [1]; [6]) was 90% and the “Population Pyknosed Nuclei (%)” value (Fibroblast [1]; [6]) was 31%. The “Population Tubulin-Different-Phenotype (%)” value (Fibroblast [1]; [6]) was 100%, the “Population Apoptotic (%)” value (Fibroblast [1]; [7]) was 70% and the “Population Fragmented Nuclei (%)” value (Fibroblast [1]; [7]) was 31%. For the same molecule, the “Population Healthy Nuclei (%)” value (Fibroblast [1]; [7]) was 44%, the “Population Hoechst High Intensity Objects (%)” value (Fibroblast [1]; [7]) was 17% and the “Population Membrane Permeable-Phenotype (%)” value (Fibroblast [1]; [7]) was 12%. The “Population Mitochondria Different-Phenotype (%)” value (Fibroblast [1]; [7]) was 25%, the “Population Mitotic Cells (%)” value (Fibroblast [1]; [7]) was 29% and the “Population Normal (%)” value (Fibroblast [1]; [7]) was 82%. The “Population Pyknosed Nuclei (%)” value (Fibroblast [1]; [7]) was 24%, the “Population Tubulin-Different-Phenotype (%)” value (Fibroblast [1]; [7]) was 80% and the “Population Apoptotic (%)” value (Fibroblast [1]; [8]) was 50%. The “Population Fragmented Nuclei (%)” value (Fibroblast [1]; [8]) was 14%, the “Population Healthy Nuclei (%)” value (Fibroblast [1]; [8]) was 68% and the “Population Hoechst High Intensity Objects (%)” value (Fibroblast [1]; [8]) was 4%. The “Population Membrane Permeable-Phenotype (%)” value (Fibroblast [1]; [8]) was 18%, the “Population Mitochondria Different-Phenotype (%)” value (Fibroblast [1]; [8]) was 35% and the “Population Mitotic Cells (%)” value (Fibroblast [1]; [8]) was 50%. The “Population Normal (%)” value (Fibroblast [1]; [8]) was 95%, the “Population Pyknosed Nuclei (%)” value (Fibroblast [1]; [8]) was 17% and the “Population Tubulin-Different-Phenotype (%)” value (Fibroblast [1]; [8]) was 28%. The “Population Apoptotic (%)” value (Fibroblast [1]; [9]) was 60%, the “Population Fragmented Nuclei (%)” value (Fibroblast [1]; [9]) was 35% and the “Population Healthy Nuclei (%)” value (Fibroblast [1]; [9]) was 42%. For the same molecule, the “Population Hoechst High Intensity Objects (%)” value (Fibroblast [1]; [9]) was 43%, the “Population Membrane Permeable-Phenotype (%)” value (Fibroblast [1]; [9]) was 35% and the “Population Mitochondria Different-Phenotype (%)” value (Fibroblast [1]; [9]) was 54%. The “Population Mitotic Cells (%)” value (Fibroblast [1]; [9]) was 40%, the “Population Normal (%)” value (Fibroblast [1]; [9]) was 56% and the “Population Pyknosed Nuclei (%)” value (Fibroblast [1]; [9]) was 22%. For the same molecule, the “Population Tubulin-Different-Phenotype (%)” value (Fibroblast [1]; [9]) was 78%, the “Population Apoptotic (%)” value (Fibroblast [1]; [10]) was 82% and the “Population Fragmented Nuclei (%)” value (Fibroblast [1]; [10]) was 10%. The “Population Healthy Nuclei (%)” value (Fibroblast [1]; [10]) was 47%, the “Population Hoechst High Intensity Objects (%)” value (Fibroblast [1]; [10]) was 6% and the “Population Membrane Permeable-Phenotype (%)” value (Fibroblast [1]; [10]) was 90%. For the same molecule, the “Population Mitochondria Different-Phenotype (%)” value (Fibroblast [1]; [10]) was 100%, the “Population Mitotic Cells (%)” value (Fibroblast [1]; [10]) was 17% and the “Population Normal (%)” value (Fibroblast [1]; [10]) was 93%. For the same molecule, the “Population Pyknosed Nuclei (%)” value (Fibroblast [1]; [10]) was 41%, the “Population Tubulin-Different-Phenotype (%)” value (Fibroblast [1]; [10]) was 100% and the “Population Apoptotic (%)” value (Fibroblast [1]; [11]) was 70%. The “Population Fragmented Nuclei (%)” value (Fibroblast [1]; [11]) was 42%, the “Population Healthy Nuclei (%)” value (Fibroblast [1]; [11]) was 44% and the “Population Hoechst High Intensity Objects (%)” value (Fibroblast [1]; [11]) was 21%. For the same molecule, the “Population Membrane Permeable-Phenotype (%)” value (Fibroblast [1]; [11]) was 20%, the “Population Mitochondria Different-Phenotype (%)” value (Fibroblast [1]; [11]) was 8% and the “Population Mitotic Cells (%)” value (Fibroblast [1]; [11]) was 30%. The “Population Normal (%)” value (Fibroblast [1]; [11]) was 78%, the “Population Pyknosed Nuclei (%)” value (Fibroblast [1]; [11]) was 13% and the “Population Tubulin-Different-Phenotype (%)” value (Fibroblast [1]; [11]) was 76%. The “Population Apoptotic (%)” value (Fibroblast [1]; [12]) was 25%, the “Population Fragmented Nuclei (%)” value (Fibroblast [1]; [12]) was 31% and the “Population Healthy Nuclei (%)” value (Fibroblast [1]; [12]) was 62%. For the same molecule, the “Population Hoechst High Intensity Objects (%)” value (Fibroblast [1]; [12]) was 12%, the “Population Membrane Permeable-Phenotype (%)” value (Fibroblast [1]; [12]) was 18% and the “Population Mitochondria Different-Phenotype (%)” value (Fibroblast [1]; [12]) was 11%. The “Population Mitotic Cells (%)” value (Fibroblast [1]; [12]) was 75%, the “Population Normal (%)” value (Fibroblast [1]; [12]) was 87% and the “Population Pyknosed Nuclei (%)” value (Fibroblast [1]; [12]) was 5%. The “Population Tubulin-Different-Phenotype (%)” value (Fibroblast [1]; [12]) was 34%, the “Population Apoptotic (%)” value (Fibroblast [1]; [13]) was 90% and the “Population Fragmented Nuclei (%)” value (Fibroblast [1]; [13]) was 52%. The “Population Healthy Nuclei (%)” value (Fibroblast [1]; [13]) was 31%, the “Population Hoechst High Intensity Objects (%)” value (Fibroblast [1]; [13]) was 45% and the “Population Membrane Permeable-Phenotype (%)” value (Fibroblast [1]; [13]) was 22%. For the same molecule, the “Population Mitochondria Different-Phenotype (%)” value (Fibroblast [1]; [13]) was 45%, the “Population Mitotic Cells (%)” value (Fibroblast [1]; [13]) was 9% and the “Population Normal (%)” value (Fibroblast [1]; [13]) was 54%. For the same molecule, the “Population Pyknosed Nuclei (%)” value (Fibroblast [1]; [13]) was 15%, the “Population Tubulin-Different-Phenotype (%)” value (Fibroblast [1]; [13]) was 68% and the “Population Apoptotic (%)” value (Fibroblast [1]; [14]) was 75%. For the same molecule, the “Population Fragmented Nuclei (%)” value (Fibroblast [1]; [14]) was 39%, the “Population Healthy Nuclei (%)” value (Fibroblast [1]; [14]) was 58% and the “Population Hoechst High Intensity Objects (%)” value (Fibroblast [1]; [14]) was 38%. For the same molecule, the “Population Membrane Permeable-Phenotype (%)” value (Fibroblast [1]; [14]) was 5%, the “Population Mitochondria Different-Phenotype (%)” value (Fibroblast [1]; [14]) was 27% and the “Population Mitotic Cells (%)” value (Fibroblast [1]; [14]) was 25%. For the same molecule, the “Population Normal (%)” value (Fibroblast [1]; [14]) was 61%, the “Population Pyknosed Nuclei (%)” value (Fibroblast [1]; [14]) was 2% and the “Population Tubulin-Different-Phenotype (%)” value (Fibroblast [1]; [14]) was 84%. The “Growth Rate” value (Fibroblast [2]; 0 h, replicate number 2, timepoint 0 hours) was 0, the “Growth Rate” value (Fibroblast [2]; [15]) was 0 and the “Growth Rate” value (Fibroblast [2]; 6 h, replicate number 2, timepoint 6 hours) was 1. For the same molecule, the “Growth Rate” value (Fibroblast [2]; [16]) was 0, the “Growth Rate” value (Fibroblast [2]; [17]) was 0 and the “Growth Rate” value (Fibroblast [2]; [18]) was 0. For the same molecule, the “Growth Rate” value (U2OS; [15]) was 1, the “Growth Rate” value (U2OS; [16]) was 0 and the “Growth Rate” value (U2OS; [17]) was 0. The “Growth Rate” value (U2OS; [18]) was 0.
